From PubChem
Only some compounds are listed: those with a hit (about 2.5% of all), similar ones and a draw of the others.
TRPC6 inh: blocks the mouse TRPC6 cation channel | 1.1% of 310,000 active | Q61143 | B-score at 10 µM | AID 2553 | HEK293-TRPC6, membrane potential dye, ACh-evoked depolarization; hits give low values;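 active = B-score under library mean minus 3 SD, initial fluorescence not abnormally high, positive integrated signal ratio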;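 also: B-score derived from integrated fluorescence ratio over the kinetic read; more negative B-score means stronger inhibition of depolarization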
Target sequence (Q61143 whole entry, looked up): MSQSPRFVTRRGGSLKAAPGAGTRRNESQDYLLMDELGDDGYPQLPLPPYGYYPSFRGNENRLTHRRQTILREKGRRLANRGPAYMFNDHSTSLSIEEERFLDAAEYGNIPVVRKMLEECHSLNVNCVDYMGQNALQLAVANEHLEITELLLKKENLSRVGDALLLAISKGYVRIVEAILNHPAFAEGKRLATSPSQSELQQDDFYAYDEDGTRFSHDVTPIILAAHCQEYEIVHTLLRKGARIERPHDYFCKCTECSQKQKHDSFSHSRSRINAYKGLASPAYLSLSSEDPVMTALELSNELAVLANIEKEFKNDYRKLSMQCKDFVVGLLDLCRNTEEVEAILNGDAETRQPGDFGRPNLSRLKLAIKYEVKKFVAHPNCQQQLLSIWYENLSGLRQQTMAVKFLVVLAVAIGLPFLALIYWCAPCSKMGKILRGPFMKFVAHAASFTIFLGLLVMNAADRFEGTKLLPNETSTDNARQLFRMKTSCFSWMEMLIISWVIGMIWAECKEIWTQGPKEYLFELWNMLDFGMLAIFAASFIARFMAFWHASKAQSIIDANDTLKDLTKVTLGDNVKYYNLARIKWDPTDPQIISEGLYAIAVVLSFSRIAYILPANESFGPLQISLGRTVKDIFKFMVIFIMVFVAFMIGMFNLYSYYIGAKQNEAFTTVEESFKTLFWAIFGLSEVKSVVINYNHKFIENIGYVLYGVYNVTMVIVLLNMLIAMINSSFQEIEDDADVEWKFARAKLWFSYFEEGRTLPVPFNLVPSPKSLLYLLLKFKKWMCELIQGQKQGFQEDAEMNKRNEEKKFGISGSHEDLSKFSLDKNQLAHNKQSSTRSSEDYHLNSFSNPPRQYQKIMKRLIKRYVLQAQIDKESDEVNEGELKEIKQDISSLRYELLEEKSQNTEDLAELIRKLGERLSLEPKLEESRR
TRPC4 inh: TRPC4 (mouse) channel inhibition; Q9QUQ5; HEK293 TRPC4beta/mu-opioid, DAMGO-evoked Fluo4 calcium flux; hits give low values; B-score at 10 µM; 0.39% of 300,000 active; AID 2247;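 active = B-score over 3 SD under the library average, no early fluorescence shift, positive overall ratio signal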
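material = TRPC4beta/mu-opioid receptor HEK293 cell line | probe or stimulus = sequential submaximal and maximal DAMGO stimulation | compound dosing = one concentration per compound | measured by = Fluo4 Ca2+ flux fluorescence | evaluation = integrated fluorescence ratio relative to baseline, converted to per-well B score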
TRPC4 potent: allosterically enhances the mouse TRPC4 cation channel; Q9QUQ5; HEK293 TRPC4beta/mu-opioid, DAMGO EC20, Fluo-4 Ca2+ flux; hits give high values; B-score at 10 µM; 0.42% of 310,000 active; AID 2227;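 active = B-score of calcium response area above 5 SD of library B-scores, with initial fluorescence ratio within 5 SD of library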
TRPC4 act: opens the mouse TRPC4 cation channel | 0.49% of 310,000 active | B-score at 10 µM | HEK293 TRPC4beta/mu-opioid, Fluo4 calcium fluorescence; hits give high values;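 active = B-score above 5 SD of library B-scores, and initial fluorescence ratio not above library mean plus 5 SD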;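 also: positive B-score marks a calcium rise read as TRPC4 activation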
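Assay system: HEK293 cells stably co-expressing mouse TRPC4beta and mu-opioid receptor / Timing: Fluo4 dye loading 45 min at room temperature, 110 s recording / Signal: Fluo4 calcium-sensitive dye fluorescence, kinetic, 1 Hz baseline / Read-out: integrated baseline-normalised fluorescence ratio, converted to per-well B score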
DSG3 Ab inh: blocks pemphigus antibody binding to human desmoglein-3. P32926. DSG3-coupled beads, scFv-anti-DSG3-GFP binding, flow cytometry; hits give low values. binding (percent of control), % at 10 µM. 0.48% of 310,000 active. AID 588358;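 active = binding more than 3 SD below its plate's average and above zero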;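 also: hits lower antibody fragment binding to DSG3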
TRPC6 activator: activates the mouse TRPC6 cation channel; Q61143; HEK293-TRPC6 membrane potential dye fluorescence; hits give high values; B-score at 10 µM; 0.13% of 310,000 active;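 active = B-score of the integrated fluorescence ratio above library mean plus 3 SD, and starting fluorescence ratio within library mean plus 5 SD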;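 also: higher score means more depolarization so channel activation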
TRPC4 sel inh 2: mouse TRPC4 off-target activity of TRPC6 inhibitors, second screen. shares compounds with TRPC6 inh. AID 2776. inhibition, % at 10 µM. 42% of 920 active. HEK293 TRPC4/MOR, membrane potential dye fluorescence; channel activated by saturating DAMGO dose;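 active = compounds whose fluorescence signal differed from control wells by over 3 SD, either direction, in both duplicate plates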
TRPC4 spec: selectivity of TRPC6 inhibitors: effect on mouse TRPC4. shares compounds with TRPC6 inh. HEK293 TRPC4/mu-opioid, membrane potential fluorescence. activity change, negative = inhibition, % at 10 µM. 61% of 920 active. AID 2777;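 active = rise or fall in signal beyond 3 SD of buffer-only wells in both replicate plates, either sign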;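 also: integrated kinetic ratio of fluorescence range over baseline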
HEK293 MPD ctr 2-1: parental HEK293 nonspecific activity of TRPC6 inhibitors, second screen | parental HEK293 membrane potential dye fluorescence; maximal acetylcholine challenge after compound addition | shares compounds with TRPC6 inh | signal change vs control, % at 10 µM | AID 2779 | 31% of 920 active;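 active = membrane potential signal moving either way by over 3 SD of the maximum-effect control, in both duplicate plates, meaning non-specific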
HEK293 MPD ctr-1: checks TRPC6 inhibitor effects in parental HEK293 cells; AID 2780; parental HEK293 membrane potential dye fluorescence; 60% of 920 active; membrane potential signal change, % at 10 µM; shares compounds with TRPC6 inh;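 active = membrane potential signal shifting up or down by more than 3 SD of buffer-only wells, on both duplicate plates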
HEK293 MPD ctr-2: checks TRPC6 modulator effects in parental HEK293 cells; shares compounds with TRPC6 inh; membrane potential dye fluorescence; membrane potential signal change, % at 10 µM; 51% of 2,400 active; AID 488924;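 active = membrane potential signal moves up or down beyond 5 SD from buffer-only wells, on both duplicate plates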
HEK293 MPD ctr 2-2: second counter-screen for TRPC6 modulators: effect in parental HEK293 cells; shares compounds with TRPC6 inh; membrane potential dye fluorescence; after compound, maximal acetylcholine stimulation; inhibition, % at 10 µM; 14% of 2,400 active; AID 488926;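 active = membrane potential signal drops by more than 5 SD from the mean control signal, in both duplicate plates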
TRPC4 ctr mod: mouse TRPC4 off-target activity of TRPC6 modulators; shares compounds with TRPC6 inh; HEK293 TRPC4/mu-opioid, membrane potential fluorescence; percent change from control (negative = decrease, positive = increase), % at 10 µM; 69% of 2,400 active;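 active = membrane potential signal moved up or down beyond 5 SD of buffer control wells, in both duplicate plates, actives on both sides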
TRPC4 ctr inh 2: mouse TRPC4 off-target activity of TRPC6 modulators, second screen | shares compounds with TRPC6 inh | HEK293 TRPC4/mu-opioid, membrane potential dye fluorescence; stimulated with maximal-effect DAMGO | inhibition, % at 10 µM | 55% of 2,400 active;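 active = drop in membrane potential signal beyond 5 SD of the control wells in both duplicate plates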;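 also: TRPC4 counter screen for TRPC6 hits run under conditions tuned for TRPC6 not TRPC4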
TRPC6 inh conf: mouse TRPC6 inhibitor confirmation | shares compounds with TRPC6 inh | HEK293-TRPC6, membrane potential dye, ACh-evoked depolarization | inhibition, % at 10 µM | 43% of 3,300 active;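 active = fluorescence ratio falls more than 5 SD below the full-stimulation control mean, in both duplicate runs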;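 also: integrated fluorescence ratio of peak minus minimum over baseline after agonist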
TRPC6 act confirm: confirmation of mouse TRPC6 activators; shares compounds with TRPC6 inh; HEK293-TRPC6 membrane potential dye fluorescence, FDSS; activation, % at 10 µM; 11% of 2,800 active; AID 488961;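 active = ratio signal rise beyond 5 SD above unstimulated control wells' mean, seen in both duplicate runs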
Each line names hits and unclear results; the compound was inactive in the other large screens (follow-up assays come after a bar, where shown).

CCOC(=O)c1c(NC(=O)COC(=O)c2cc(OC)c(OC)cc2[N+](=O)[O-])sc(C)c1C	TRPC6 inh -5.1 | HEK293 MPD ctr-2 inactive | HEK293 MPD ctr 2-2 inactive | TRPC4 ctr mod inactive | TRPC4 ctr inh 2 40% | TRPC6 inh conf inactive | TRPC6 act confirm inactive
COc1ccc2nc(NC(=O)CCc3cc(OC)c(OC)c(OC)c3)sc2c1	none
O=S(=O)(c1cccs1)N1CCN(c2ncccn2)CC1	none
N=c1c(C(=O)NCC2CCCO2)cc2c(=O)n3ccccc3nc2n1Cc1ccccc1Cl (configuration not stated)	TRPC6 inh -6.71, TRPC4 potent 78 | TRPC4 sel inh 2 47.5% | TRPC4 spec inactive | HEK293 MPD ctr 2-1 inactive | HEK293 MPD ctr-1 -456.0% | TRPC6 inh conf inactive | TRPC6 act confirm inactive
CCOC(=O)c1cc2c(=O)n3ccccc3nc2n(CCCOC)c1=NC(=O)C(C)(C)C	TRPC6 inh -5.89 | HEK293 MPD ctr-2 -195.0% | HEK293 MPD ctr 2-2 inactive | TRPC4 ctr mod -27.0% | TRPC4 ctr inh 2 56.5% | TRPC6 inh conf 50.5% | TRPC6 act confirm inactive
Cc1ccc(NC(=O)C2CCN(S(=O)(=O)c3ccc4c(c3)OCCO4)CC2)nc1	none
COc1ccccc1CC(O)CC1c2c(cc3c(c2OC)OCO3)CCN1C (configuration not stated)	none (no result: TRPC6 inh, TRPC4 inh, TRPC4 potent, TRPC4 act, TRPC6 activator)
O=C(O)c1ccc(-c2ccc(/C=c3/sc4nc5ccccc5n4c3=O)o2)cc1Cl	TRPC4 potent 15, TRPC4 act 58, TRPC6 activator 32 | HEK293 MPD ctr-2 560% | HEK293 MPD ctr 2-2 inactive | TRPC4 ctr mod 112% | TRPC4 ctr inh 2 inactive | TRPC6 inh conf inactive | TRPC6 act confirm 82%
CN1CCN(/N=C/c2ccc(-c3ccc([N+](=O)[O-])cc3Cl)o2)CC1	TRPC6 activator 13 (no result: DSG3 Ab inh) | HEK293 MPD ctr-2 260% | HEK293 MPD ctr 2-2 inactive | TRPC4 ctr mod 39% | TRPC4 ctr inh 2 inactive | TRPC6 inh conf inactive | TRPC6 act confirm 92%
CCOC(=O)C1=NN(c2ccc(Cl)cc2)C(c2ccccc2)CC1=O (configuration not stated)	TRPC6 inh -7.5 | TRPC4 sel inh 2 inactive | TRPC4 spec inactive | HEK293 MPD ctr 2-1 inactive | HEK293 MPD ctr-1 inactive | TRPC6 inh conf inactive | TRPC6 act confirm inactive
COc1ccc2cc(/C=N/NC(=O)CN(c3ccccc3C)S(=O)(=O)c3ccccc3)c(Cl)nc2c1	none
c1ccc2c(N3CCCC3)nc(-c3ccncc3)nc2c1	TRPC6 inh -7.25 | HEK293 MPD ctr-2 -248.0% | HEK293 MPD ctr 2-2 inactive | TRPC4 ctr mod -42.0% | TRPC4 ctr inh 2 35.0% | TRPC6 inh conf 39.0% | TRPC6 act confirm inactive
O=C(NCc1ccccc1)c1c[nH]c2ccc(S(=O)(=O)Nc3ccc4c(c3)OCCO4)cc2c1=O	TRPC6 inh -5.2 | HEK293 MPD ctr-2 inactive | HEK293 MPD ctr 2-2 inactive | TRPC4 ctr mod inactive | TRPC4 ctr inh 2 inactive | TRPC6 inh conf inactive | TRPC6 act confirm inactive
CC(C)C(=O)Nc1cc2c3c(c1)CCN3C(=O)CC2	none
O=C(Nc1ccccc1OC(F)F)c1ccc(-n2cncn2)c([N+](=O)[O-])c1	none
COc1ccc(OC)c(C(c2nnnn2Cc2ccccc2)N2CCN(C3CCCCC3)CC2)c1 (configuration not stated)	TRPC6 inh -5.7 | HEK293 MPD ctr-2 132% | HEK293 MPD ctr 2-2 inactive | TRPC4 ctr mod inactive | TRPC4 ctr inh 2 65% | TRPC6 inh conf 40%
CN1CCN(c2ccc(Nc3ccnc4cc(Cl)ccc34)cc2)CC1	TRPC6 inh -6.4 | HEK293 MPD ctr-2 -106% | HEK293 MPD ctr 2-2 inactive | TRPC4 ctr mod -24% | TRPC4 ctr inh 2 52% | TRPC6 inh conf 46% | TRPC6 act confirm inactive
Cc1cccc(C)c1OCCCCN1CCCCC1	none
CCN(C1CCCCC1)S(=O)(=O)c1ccc(S(=O)(=O)N2CCN(CCC#N)CC2)cc1	TRPC6 inh -5.5 | HEK293 MPD ctr-2 inactive | HEK293 MPD ctr 2-2 inactive | TRPC4 ctr mod 10% | TRPC4 ctr inh 2 inactive | TRPC6 inh conf 38% | TRPC6 act confirm inactive
COC(CSc1nc(N)c2c3c(sc2n1)CN(C)CC3)OC	none
O=C(COC(=O)c1cc(S(=O)(=O)N2CCOCC2)ccc1F)NCc1ccco1	TRPC6 inh -6.2 | HEK293 MPD ctr-2 inactive | HEK293 MPD ctr 2-2 inactive | TRPC4 ctr mod inactive | TRPC4 ctr inh 2 inactive | TRPC6 inh conf inactive | TRPC6 act confirm inactive
CN1CCCC(OC(=O)COc2ccccc2)C1 (configuration not stated)	none
Cc1c(C(=O)OC(C)C(C)C[N+](C)(C)C)oc2ccccc12 (configuration not stated)	TRPC6 inh -7.5 | HEK293 MPD ctr-2 inactive | HEK293 MPD ctr 2-2 64% | TRPC4 ctr mod inactive | TRPC4 ctr inh 2 inactive | TRPC6 inh conf 72% | TRPC6 act confirm inactive
OCCC1CN(Cc2ccc3c(c2)CCO3)CCN1C1CCCC1 (configuration not stated)	DSG3 Ab inh inconclusive
COCCNc1nnc(SCC(=O)NNC(=O)c2ccc([N+](=O)[O-])cc2)s1	none
Clc1ccc2c(N3CCCC3)ccnc2c1	TRPC6 inh -9, TRPC4 inh -6 | TRPC4 sel inh 2 76% | TRPC4 spec -25% | HEK293 MPD ctr 2-1 37% | HEK293 MPD ctr-1 -478% | TRPC6 inh conf 64% | TRPC6 act confirm inactive
